# High-throughput results deposited in PubChem by Broad Institute.
# FN deposit inh: inhibitors of fibronectin matrix deposition, primary screen, AH1F cells, Alexa488-fibronectin fluorescence, plate reader; AH1F fibroblasts, overnight; AID 743247, 2014; 350,000 tested, 0.086% active; inhibition, % at 12.6 µM;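 active = mean inhibition across replicates of 30% or more, regardless of how many single replicates reach that level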;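 also: positive control wells lacked labelled fibronectin entirely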
#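 Assay system: AH1F fibroblasts assembling fluorescent fibronectin matrix; Amount: 10000 AH1F cells per well; Buffer or medium: DMEM, 2% serum; Probe or stimulus: Alexa488-fibronectin, 24 nM final in well; Doses: single compound dose, delivered by pin transfer; Incubation: 1 h adhesion, overnight exposure; Measured by: fluorescence 485/525 nm; Read-out: fibronectin deposition inhibition.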
# EWS-Fli inh: EWS/Fli-driven NR0B1 reporter inhibitors, primary screen, A673 cells, NR0B1 luciferase, luminescence, MLPCN library; viability-normalised; inhibition, % at 12.6 µM; 350,000 tested, 0.67% active; AID 651661, 2012;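 active = mean inhibition of at least 50% after viability correction, with every replicate also passing that limit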;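 also: firefly luciferase signal divided by Alamar Blue viability fluorescence both relative to DMSO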
# N-glyco inh: increase of ERlucT glycosylation luciferase signal, primary screen, N-linked glycosylation inhibitor project, D54 ERlucT cells, luminescence, set 2 | D54 ERlucT glycosylation luciferase reporter, 24 h; percent of 100 nM tunicamycin response | reporter increase, % at 12.5 µM | 360,000 tested, 0.23% active | AID 588692, 2011;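 active = mean luciferase reporter signal, scaled so untreated is 0 and the glycosylation-blocking control 100, at or above a set limit in every replicate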;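 also: luciferase carries N-glycosylation sites so blocking glycosylation raises the light; 0% = median of neutral control wells and 100% = median of 100 nM tunicamycin wells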
# MLL AF4-AF9 inh: inhibitors of AF4 peptide binding to AF9, primary screen, biochemical, AlphaScreen, biotin-AF4 peptide, FLAG-AF9, single point; Protein AF-9 (Homo sapiens), P42568; inhibition, % at 10 µM; 350,000 tested, 0.47% active;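 active = every replicate reaching a set inhibition limit, whatever the replicate mean, cut at about 25% in these data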;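 also: 0% = plate neutral control median and 100% = total signal loss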
# Target sequence (P42568 whole entry, looked up): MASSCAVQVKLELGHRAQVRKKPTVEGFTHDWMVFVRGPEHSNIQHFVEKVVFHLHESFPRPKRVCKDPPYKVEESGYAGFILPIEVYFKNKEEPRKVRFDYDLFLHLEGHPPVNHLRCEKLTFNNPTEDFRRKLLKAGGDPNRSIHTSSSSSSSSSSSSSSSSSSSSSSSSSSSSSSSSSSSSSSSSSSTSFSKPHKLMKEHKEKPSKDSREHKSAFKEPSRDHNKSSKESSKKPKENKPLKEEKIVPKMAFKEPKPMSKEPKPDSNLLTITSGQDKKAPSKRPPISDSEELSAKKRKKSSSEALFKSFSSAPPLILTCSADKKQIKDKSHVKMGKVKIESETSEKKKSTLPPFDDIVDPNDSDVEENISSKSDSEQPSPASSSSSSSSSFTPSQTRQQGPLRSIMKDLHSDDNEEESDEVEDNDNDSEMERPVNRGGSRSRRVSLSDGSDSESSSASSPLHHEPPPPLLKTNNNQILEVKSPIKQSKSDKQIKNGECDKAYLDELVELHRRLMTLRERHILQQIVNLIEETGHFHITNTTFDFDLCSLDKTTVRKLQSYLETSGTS
# Env fusion inh: inhibitors of HIV-1 Env-driven cell-cell fusion, primary screen, HeLa-JRFL effector, CEM21 target cells, luciferase | 360,000 tested, 1.1% active | inhibition, % at 12.3 µM;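 active = mean replicate inhibition score of at least 50 and every replicate individually at or above 50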;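 also: 0% = plate neutral controls and 100% = maraviroc near 300 nM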
# PAX8 reporter: inhibitors of PAX8-driven TPO luciferase reporter, primary screen, RMG-I cells, single concentration; 360,000 tested, 1.2% active; inhibition, % at 12.6 µM; SteadyGlo, 24 h; AID 652154, 2013;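 active = mean replicate inhibition at least 60% with every replicate also reaching 60%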;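 also: luciferase light reporting Pax8 driven TPO promoter activity; plate controls were median of neutral control wells for no effect and mitoxantrone controls for full effect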
# Active calls of the source: *; u = inconclusive; x = no result shown; [ ] = another dose, or the depositor's remark. In the library only some 2.5% were active in any assay of this set; here they are far more common.
SMILES,FN deposit inh,EWS-Fli inh,N-glyco inh,MLL AF4-AF9 inh,Env fusion inh,PAX8 reporter
O=C(N/N=C/c1ccc([N+](=O)[O-])s1)c1ccccc1,x,63*,1,-3,-1,20
COc1ccc2c(c1)C(C)=CC(C)(C)N2S(=O)(=O)c1ccc(Br)cc1,-18,50,5,-3,-80,88*
Cc1ccc(S(=O)(=O)Nc2ccc3c(c2)C(=O)N([C@H](C)CO)C[C@H](C)[C@H](CN(C)C(=O)Nc2c(C)noc2C)OCCCC[C@H](C)O3)cc1,-3,-2,x,-4,-4[16.7 µM],4
C[C@H](CO)N1C[C@H](C)[C@@H](CN(C)C(=O)Nc2cc(F)ccc2F)Oc2cc(C#CC3CCCC3)ccc2S1(=O)=O,x,9,x,3,0[16.7 µM],28
COc1ccccc1/C=N/Nc1cc(N(C)C)nc(N(C)C)n1,-1,13,2,29*,14,35
O=C(C[C@H]1CC[C@H]2[C@@H](COC[C@@H](O)CN2C(=O)Nc2cc(Cl)cc(Cl)c2)O1)N1CCCCC1,-10,3,x,2,x,3
C[C@@]12C(=O)N(Cc3ccco3)CC(=O)N1[C@H]1c3ccccc3OC[C@@H]1[C@@H]2c1ccccc1,0,-3,0,7,84*,2
CC(C)NC(=O)N[C@@H]1CC[C@@H](CCNS(=O)(=O)c2ccc(Cl)cc2)O[C@@H]1CO,x,7,x,-1,-13[16.7 µM],-5
CCn1nc2cc(C(=O)NCCc3cccs3)ccc2c1OC,-5,-37,-9,26*,x,-125
CC(C(=O)c1ccc(-c2ccccc2)cc1)[n+]1ccccc1 (stereo not drawn),4,x,1,x,46*,50
C[C@@H]1CCCCO[C@@H](CN(C)C(=O)Nc2ccc(F)cc2)[C@H](C)CN([C@@H](C)CO)C(=O)c2cc(NC(=O)Nc3ccc(C(F)(F)F)cc3)ccc2O1,x,2,x,-11,17[16.7 µM],78*
C[C@@H]1CN([C@@H](C)CO)C(=O)c2c(c3ccccc3n2C)-c2ccccc2CO[C@@H]1CN(C)Cc1ccc(-c2ccccc2)cc1,1,7,x,2,x,63*
COc1ccc(S(=O)(=O)/N=C2/NC(=O)/C(=C\c3ccco3)S2)cc1,-1,x,0,x,8,3
O=C(Nc1ccc(F)cc1)N1CCCCN2[C@@H](CO)[C@@H](c3ccc(C#Cc4ccccc4)cc3)[C@@H]2C1,12,63*,x,6,x,77*
CC(C)(C)n1nnnc1C(c1cccc(C#N)c1)N1CCCCCC1 (stereo not drawn),2,x,-2,x,94*,7
COc1ccc(Cl)cc1NC(=O)Nc1cnccn1,x,14,0,-1,71*,10
CC[C@H](C)[C@@H]1NC(=O)[C@@H](CC(C)C)NC(=O)[C@H](C(C)C)NC(=O)[C@H]2CSSC[C@H](NC1=O)C(=O)N2,34*,68*,-22,-3,69*,116*
C[C@@H]1CCCCO[C@H](CN(C)Cc2ccc(C(F)(F)F)cc2)[C@H](C)CN([C@H](C)CO)C(=O)c2cc(NC(=O)Nc3ccccc3)ccc2O1,15,23,x,x,u,64*
CN(C)CCCNC(=O)C[C@H]1CC[C@H]2[C@@H](COc3ccc(NC(=O)CN(C)C)cc3C(=O)N2C)O1,0,x,x,x,x,x
CC(C)NC(=O)Nc1ccc2c(c1)C(=O)N([C@@H](C)CO)C[C@@H](C)[C@@H](CN(C)C(=O)Nc1ccc3c(c1)OCO3)OCCCC[C@@H](C)O2,-12,-10,x,2,25[16.7 µM],1
Cc1noc(C)c1S(=O)(=O)Nc1cccc2c1O[C@@H](CN(C)Cc1ccc(C(=O)Nc3ccccc3N)cc1)[C@@H](C)CN([C@@H](C)CO)C2=O,-24,3,x,-1,x,3
Cc1noc(C)c1S(=O)(=O)Nc1ccc2c(c1)C(=O)N([C@H](C)CO)C[C@H](C)[C@H](CN(C)C(=O)Nc1ccc(C(F)(F)F)cc1)OCCCC[C@H](C)O2,x,0,x,0,18[16.7 µM],68*
C[C@@H]1CCCCO[C@@H](CN(C)C(=O)Nc2ccc(F)cc2)[C@H](C)CN([C@@H](C)CO)C(=O)c2cc(NC(=O)CCC(F)(F)F)ccc2O1,-18,4,x,-4,-23[16.7 µM],6
CC(=O)Nc1ccc(-c2ccnc3c2CC(C(=O)NCCc2ccccc2)O3)cc1 (stereo not drawn),3,4,-3,-1,-3,x
C[C@H]1CCCCO[C@H](CN(C)CC2CC2)[C@@H](C)CN([C@@H](C)CO)C(=O)c2cc(NC(=O)Nc3ccc4c(c3)OCO4)ccc2O1,-4,x,x,35*,2[16.7 µM],-2
SMILES,FN deposit inh,EWS-Fli inh,N-glyco inh,MLL AF4-AF9 inh,Env fusion inh,PAX8 reporter
CN(C)S(=O)(=O)c1ccc(-c2csc(N/N=C/c3ccco3)n2)cc1,-5,9,-2,-2,29,49
COC(C(=O)C(O)C(C)O)C1Cc2cc3cc(OC4CC(OC5CC(O)C(O)C(C)O5)C(O)C(C)O4)c(C)c(O)c3c(O)c2C(=O)C1OC1CC(OC2CC(OC3CC(O)C(OC)C(C)O3)C(O)C(C)O2)C(O)C(C)O1 (stereo not drawn),-8,14,-7,2,78*,100*
COc1ccc(CN(C)C[C@H]2Oc3ccc(NC(=O)Nc4ccc5c(c4)OCO5)cc3CC(=O)N([C@H](C)CO)C[C@H]2C)cc1,14,-15,x,7,11[16.7 µM],103*
CCOC(=O)C1CCN(c2c(NCc3ccc(C(=O)NC4CCCC4)cc3)c(=O)c2=O)CC1,-6,-5,1,2,4,9
CO[C@@]12[C@H](COC(N)=O)C3=C(C(=O)C(C)=C(N)C3=O)N1C[C@@H]1N[C@@H]12,x,-4,-1,-3,7,13
O=C(Nc1cccc(F)c1)N[C@@H]1CC[C@H](CCNS(=O)(=O)c2cccc(Cl)c2)O[C@@H]1CO,x,43,x,1,80*[16.7 µM],-18
CNC[C@H]1OCCCC[C@@H](C)Oc2ccc(NC(=O)Nc3ccc(C(F)(F)F)cc3)cc2C(=O)N([C@H](C)CO)C[C@@H]1C,x,-8,x,8,6[16.7 µM],12
C[C@H](CO)N1C[C@H](C)[C@H](CN(C)S(=O)(=O)c2ccccc2)Oc2ccc(NS(=O)(=O)c3ccccc3)cc2CC1=O,x,6,x,-2,91*[16.7 µM],-3
CN1c2ccccc2C(C)(C)C12C=Cc1cc(O)ccc1O2 (stereo not drawn),x,7,2,u,x,x
O=C1N(c2ccccc2)C[C@@H]2C[C@@H](c3cc4ccccc4o3)N3CCC[C@@]123,x,39,-18,3,76*,98*
C[C@@H]1CCCCO[C@@H](CN(C)C(=O)Nc2ccc(C(F)(F)F)cc2)[C@@H](C)CN([C@H](C)CO)C(=O)c2cc(NC(=O)Nc3ccc(F)cc3)ccc2O1,-11,6,x,-5,x,x
CO[C@H]1CN(C)C(=O)c2ccc(NC(=O)CC(F)(F)F)cc2OC[C@@H](C)N(C(=O)C2CCCCC2)C[C@@H]1C,0,8,x,-3,x,-13
C[C@@H]1CCCCO[C@@H](CN(C)Cc2ccc(C(F)(F)F)cc2)[C@@H](C)CN([C@@H](C)CO)C(=O)c2cc(NC(=O)Nc3ccc4c(c3)OCO4)ccc2O1,x,-19,x,3,5[16.7 µM],52
